Test results taken from ChEMBL document CHEMBL4422612, “Small Molecule Inhibitor that Stabilizes the Autoinhibited Conformation of the Oncogenic Tyrosine Phosphatase SHP2” (J Med Chem, 2019).

How the values were obtained:
[1] = biological target: T1, Tyrosine-protein phosphatase non-receptor type 11 (Homo sapiens, UniProt Q06124); assay: Inhibition of wild type recombinant human SHP2 using H-Glu-Phe-pTyr-Ala-Glu-Val-Gly-Arg-Ser-Pro-Pro-Asp-Pro-Ala-Lys as substrate preincubated for 30 mins followed by substrate addition and measured after 30 mins by Malachite Green-reagent based assay
T1 sequence (Q06124 whole entry): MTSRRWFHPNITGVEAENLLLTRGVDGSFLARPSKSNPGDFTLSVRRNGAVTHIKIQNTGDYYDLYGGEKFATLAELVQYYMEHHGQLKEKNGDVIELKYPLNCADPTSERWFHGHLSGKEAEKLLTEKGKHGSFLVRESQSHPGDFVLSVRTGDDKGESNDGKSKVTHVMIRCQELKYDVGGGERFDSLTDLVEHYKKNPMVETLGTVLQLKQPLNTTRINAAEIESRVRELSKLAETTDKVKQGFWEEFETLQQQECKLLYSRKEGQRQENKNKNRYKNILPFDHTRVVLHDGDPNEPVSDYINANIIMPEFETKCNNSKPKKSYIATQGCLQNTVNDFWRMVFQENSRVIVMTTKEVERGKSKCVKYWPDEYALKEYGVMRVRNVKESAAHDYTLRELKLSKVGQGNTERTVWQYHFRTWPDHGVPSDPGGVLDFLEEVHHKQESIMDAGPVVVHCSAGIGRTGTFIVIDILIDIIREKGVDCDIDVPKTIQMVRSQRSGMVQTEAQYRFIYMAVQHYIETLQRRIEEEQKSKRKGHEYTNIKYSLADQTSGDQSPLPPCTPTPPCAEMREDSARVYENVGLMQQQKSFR
Outline: (§1)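 Full-length SHP2 or SHP1 (0.1 µg) preincubated with compound 30 min at room temperature in 25 mM Tris-HCl pH 7.4, 50 mM NaCl, 5 mM DTT, 2.5 mM EDTA. Phospho-peptide substrate added to 50 µM final; 30 min at 30 °C. Released phosphate read by Malachite Green at OD620. IC50 from six concentrations; three experiments.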

[2] = biological target: Tyrosine-protein phosphatase non-receptor type 6 (Homo sapiens, UniProt P29350); assay: Inhibition of wild type recombinant human SHP1 using H-Glu-Phe-pTyr-Ala-Glu-Val-Gly-Arg-Ser-Pro-Pro-Asp-Pro-Ala-Lys as substrate preincubated for 30 mins followed by substrate addition and measured after 30 mins by Malachite Green-reagent based assay; outline: as §1
[3] = biological target: T1, Tyrosine-protein phosphatase non-receptor type 11; assay: Binding affinity to full length wild type His-tagged SHP2 (unknown origin) by MST assay
Outline: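 His-tagged SHP2 (200 nM) in 50 mM Tris-HCl pH 8.0, 10 mM NaCl, 0.005% Tween 20, labelled with red-tris-NTA dye. Mixed 1:1 with a 15-step 2-fold dilution series from 600 µM made in PBS/0.005% Tween 20. MST run at 50% power with red filter; one-site fit gives Kd. Mean ± SD of three experiments.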

MEF = assay: Growth inhibition of PTPN11-depleted MEF at 6 uM after 24 to 72 hrs by cell proliferation-based assay; conditions: mouse
Outline: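 Ptpn11 fl/fl and Ptpn11 +/+ MEFs, both Ade-Cre+, infected with adeno-Cre, then given 6 µM compound or DMSO. Growth measured at 24, 48 and 72 h by One Solution proliferation assay. SHP2 loss confirmed by immunoblot. Triplicates from one of three experiments.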

NCI-H661 [4] = assay: Induction of apoptosis in human NCI-H661 cells assessed as viable cells at 10 uM after 24 hrs by Annexin V/FITC-staining based FACS analysis (reference value: 86.9%); assay type: functional; conditions: NCI-H661, 24 h, read-out: Activity
NCI-H661 [5] = assay: Induction of apoptosis in human NCI-H661 cells assessed as early apoptotic cells at 10 uM after 24 hrs by Annexin V/FITC-staining based FACS analysis (reference value: 5%); assay type: functional
NCI-H661 [6] = assay: Induction of apoptosis in human NCI-H661 cells assessed as late apoptotic cells at 10 uM after 24 hrs by Annexin V/FITC-staining based FACS analysis (reference value: 3.5%); assay type: functional
NCI-H661 [7] = assay: Induction of apoptosis in human NCI-H661 cells assessed as necrotic cells at 10 uM after 24 hrs by Annexin V/FITC-staining based FACS analysis (reference value: 4.6%); assay type: functional
NCI-H661 [8] = assay: Induction of apoptosis in human NCI-H661 cells assessed as viable cells at 20 uM after 24 hrs by Annexin V/FITC-staining based FACS analysis (reference value: 86.9%); assay type: functional; conditions: NCI-H661, 24 h, read-out: Activity
NCI-H661 [9] = assay: Induction of apoptosis in human NCI-H661 cells assessed as early apoptotic cells at 20 uM after 24 hrs by Annexin V/FITC-staining based FACS analysis (reference value: 5%); assay type: functional
NCI-H661 [10] = assay: Induction of apoptosis in human NCI-H661 cells assessed as late apoptotic cells at 20 uM after 24 hrs by Annexin V/FITC-staining based FACS analysis (reference value: 3.5%); assay type: functional
NCI-H661 [11] = assay: Induction of apoptosis in human NCI-H661 cells assessed as necrotic cells at 20 uM after 24 hrs by Annexin V/FITC-staining based FACS analysis (reference value: 4.6%); assay type: functional
[12] = biological target: T1, Tyrosine-protein phosphatase non-receptor type 11; assay: Inhibition of recombinant full length human GST-tagged SHP2 PTP domain using phospho-peptide as substrate pre-incubated for 30 mins before substrate addition and measured after 30 mins
[13] = biological target: Tyrosine-protein phosphatase non-receptor type 11 (Homo sapiens, UniProt Q06124, E76K); assay: Inhibition of recombinant full length human GST-tagged SHP2 E76K mutant using phospho-peptide as substrate pre-incubated for 30 mins before substrate addition and measured after 30 mins
Tyrosine-protein phosphatase non-receptor type 11 (Homo sapiens, UniProt Q06124, E76K), sequence (Q06124 as listed by the source E76K): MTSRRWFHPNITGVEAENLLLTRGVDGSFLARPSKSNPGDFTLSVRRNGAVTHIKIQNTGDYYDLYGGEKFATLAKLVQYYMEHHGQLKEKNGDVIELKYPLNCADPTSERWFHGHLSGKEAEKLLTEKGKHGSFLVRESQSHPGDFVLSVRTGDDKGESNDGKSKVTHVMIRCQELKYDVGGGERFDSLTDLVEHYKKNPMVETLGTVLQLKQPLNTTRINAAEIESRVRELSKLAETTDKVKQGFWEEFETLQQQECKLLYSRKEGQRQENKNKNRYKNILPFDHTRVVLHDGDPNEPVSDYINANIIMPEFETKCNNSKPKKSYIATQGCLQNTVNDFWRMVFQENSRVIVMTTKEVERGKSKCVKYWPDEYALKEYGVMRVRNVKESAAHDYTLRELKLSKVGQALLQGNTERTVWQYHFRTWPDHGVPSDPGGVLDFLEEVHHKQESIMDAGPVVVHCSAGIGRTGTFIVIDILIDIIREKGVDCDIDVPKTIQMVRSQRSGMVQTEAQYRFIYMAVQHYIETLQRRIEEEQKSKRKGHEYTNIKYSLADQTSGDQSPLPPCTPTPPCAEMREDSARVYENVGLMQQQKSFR

Tyrosine-protein phosphatase non-receptor type 6, sequence (P29350 whole entry): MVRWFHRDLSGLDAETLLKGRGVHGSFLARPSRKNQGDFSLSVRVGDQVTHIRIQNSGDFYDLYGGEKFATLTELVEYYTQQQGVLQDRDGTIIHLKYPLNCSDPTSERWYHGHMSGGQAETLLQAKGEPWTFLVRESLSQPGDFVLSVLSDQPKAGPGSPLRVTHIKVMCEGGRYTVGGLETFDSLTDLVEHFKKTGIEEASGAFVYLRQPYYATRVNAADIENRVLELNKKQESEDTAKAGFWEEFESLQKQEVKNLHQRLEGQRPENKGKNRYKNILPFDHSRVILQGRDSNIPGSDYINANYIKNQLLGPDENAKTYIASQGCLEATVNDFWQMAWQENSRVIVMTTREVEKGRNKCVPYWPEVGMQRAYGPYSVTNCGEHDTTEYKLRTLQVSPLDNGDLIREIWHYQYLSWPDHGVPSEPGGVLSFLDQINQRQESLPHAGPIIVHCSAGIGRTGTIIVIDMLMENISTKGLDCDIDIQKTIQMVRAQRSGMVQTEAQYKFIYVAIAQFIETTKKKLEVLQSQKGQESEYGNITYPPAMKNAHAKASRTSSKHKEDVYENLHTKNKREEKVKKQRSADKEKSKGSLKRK

IC50 [1]: 9.8 µM
IC50 [2]: 72.7 µM
Kd [3]: 69 µM
IC50 [12]: 20.9 µM
IC50 [13]: 7.67 µM
SMILES: CCOc1cc(O)c(C(=O)/C=C/c2ccc(Cl)cc2Cl)cc1CN1CCC=C(n2c(=O)[nH]c3ccccc32)C1
Activity (MEF): Non-Toxic
viability at 10 µM (NCI-H661 [4]): 76.8%
Activity (NCI-H661 [5]): 9.7%
Activity (NCI-H661 [6]): 7.3%
Activity (NCI-H661 [7]): 6.2%
viability at 20 µM (NCI-H661 [8]): 57.6%
Activity (NCI-H661 [9]): 12.6%
Activity (NCI-H661 [10]): 21%
Activity (NCI-H661 [11]): 8.9%
